Results on 37 sequences are retold here after the array DNA melting data of Ke et al. (doi:10.1101/2024.01.08.574731).

Series [1] in a line: melting temperature; fluorescence melt of hairpins on a sequencing array, two-state fit, raised by 9.35 °C to match UV melts. As to conditions: sodium 0.088 M. In a few lines: (§1)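 Library hairpins on a sequenced MiSeq flow cell carried annealed Cy3 and quencher oligos, and their Cy3 fluorescence was imaged in 50 mM Na-HEPES pH 8.0 with 25 mM NaCl, in 2.5 °C steps up to 60 °C. Signals were normalised to Cy3 before quenching and to control constructs. Melting temperature and folding enthalpy were obtained from bootstrapped two-state fits, combined by inverse-variance weighting across four replicates, and the fitted temperatures were then raised by 9.35 °C to match UV melts.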

The nature of series [2]: folding enthalpy; higher = less favourable; fluorescence melt of hairpins on a sequencing array, two-state fit. As to conditions: sodium 0.088 M. Put shortly: as §1

GCGCTCGGAAACGAGCAC (.(((((....))))).): the Tm in series [1] came to 51.5 °C. The folding enthalpy in series [2] is -10.4 kcal/mol.

For GGCAGCGAAAGCTTGCC ((((((....))).))), the Tm in series [1] was 63.1 °C. Further, the folding enthalpy in series [2] is -27.1 kcal/mol.

Regarding GATCGAGGAAACTCAATC (((.(((....))).))), the Tm in series [1] was found to be 25.9 °C. Besides, in series [2], the folding enthalpy is -10.2 kcal/mol.

Take GTTGCTCGAAAGAGTAAC (((.(((....))).))): the Tm in series [1] turned out to be 52.4 °C. Further, the folding enthalpy in series [2] is -35.1 kcal/mol.

Regarding GCTCGCGAAAGCGTAGC ((((((....))).))), the Tm in series [1] amounted to 61.9 °C. The folding enthalpy in series [2] was -19 kcal/mol.

For GCAACGCGAAAGCATTGC ((((.((....)).)))), in series [1], the Tm worked out at 59.7 °C. The folding enthalpy in series [2] is -27.3 kcal/mol.

As to GCTTTTCGAAAGAACAGC (((.(((....))).))), the Tm in series [1] was found to be 42.8 °C. In addition, the folding enthalpy in series [2] is -31.8 kcal/mol.

As to GAGCGAGGAAACTCGTTC ((.((((....)))).)), the Tm in series [1] came to 48.8 °C. The folding enthalpy in series [2] is -27 kcal/mol.

Regarding GTCACCCCGAAAGGGGAC (((..(((....)))))), in series [1], the Tm stood at 41.4 °C. Moreover, the folding enthalpy in series [2] is -10.1 kcal/mol.

For GATCCCCATAGGGATC ((((((....)))))), the Tm in series [1] stood at 62.8 °C. Also, the folding enthalpy in series [2] is -41.1 kcal/mol.

In the case of GCGCGAGCGAAAGCTCGC (((..(((....)))))), the Tm in series [1] worked out at 69.1 °C. For the same sequence, in series [2], the folding enthalpy is -6.17 kcal/mol.

GGGACCGAAAGGTTACCC ((((((....)))..))): in series [1], the Tm amounted to 47 °C. In addition, the folding enthalpy in series [2] was -17.6 kcal/mol.

Turning to GGGCTCGGAAACAAGCCC (((((.(....).))))), in series [1], the Tm was determined as 51.4 °C. Further, the folding enthalpy in series [2] was -28.1 kcal/mol.

On to GGGAGGGGAAACCCCCCC (((.(((....))).))), for which the Tm in series [1] is 53.3 °C. Moreover, the folding enthalpy in series [2] is -38.7 kcal/mol.

For GATCTCTCTTGAGATC ((((((....)))))), in series [1], the Tm came to 53.5 °C. The folding enthalpy in series [2] was -37.9 kcal/mol.

With GATACAGAAATGTATC ((((((....)))))), the Tm in series [1] was 44.8 °C. For the same sequence, the folding enthalpy in series [2] is -30.3 kcal/mol.

Turning to GCGAGACGAAAGTCCGC (((.(((....)))))), the Tm in series [1] worked out at 67.2 °C. Also, in series [2], the folding enthalpy was -29.3 kcal/mol.

On to GCGTTCTACGC ((((...)))), for which the Tm in series [1] came to 58.2 °C. For the same sequence, in series [2], the folding enthalpy was -22.5 kcal/mol.

In the case of GGCATAGAAATATGCC ((((((....)))))), in series [1], the Tm was 55.4 °C. Moreover, in series [2], the folding enthalpy is -42.2 kcal/mol.

Turning to GATCCAACGCTGGATC ((((((....)))))), the Tm in series [1] worked out at 49.1 °C. Also, the folding enthalpy in series [2] is -38.3 kcal/mol.

Regarding GAGGCAACGAAAGTTCTC (((..(((....)))))), the Tm in series [1] was found to be 24.4 °C. The folding enthalpy in series [2] was -11.3 kcal/mol.

Regarding GTTGTAGGAAACTACGAC ((.((((....)))).)), in series [1], the Tm is 45.8 °C. For the same sequence, the folding enthalpy in series [2] was -26 kcal/mol.

On to GCGAAAGTTCGC ((((....)))), for which the Tm in series [1] amounted to 47.2 °C. For the same sequence, in series [2], the folding enthalpy was -19.6 kcal/mol.

For the sequence GCGTGGCGAAAGCTAGGC ((.(.((....)).).)), in series [1], the Tm was 52 °C. Moreover, in series [2], the folding enthalpy was -20.4 kcal/mol.

In the case of GATCTAGAACTAGATC ((((((....)))))), the Tm in series [1] was 44.9 °C. In addition, in series [2], the folding enthalpy is -34.2 kcal/mol.

In the case of GCCAACGAAAGTTGCGGC ((((((....)))..))), in series [1], the Tm stood at 51.5 °C. Besides, the folding enthalpy in series [2] is -16.9 kcal/mol.

With GCGGCATCGAAAGATCGC (((..(((....)))))), in series [1], the Tm stood at 45.6 °C. In addition, the folding enthalpy in series [2] is -22.7 kcal/mol.

For the sequence GTCCAACCGAAAGGTGAC (((..(((....)))))), the Tm in series [1] came to 37.2 °C. Moreover, the folding enthalpy in series [2] is -16.3 kcal/mol.

For the sequence GACGGCGAAAGCCCGGTC ((((((....)))..))), the Tm in series [1] stood at 48.1 °C. Moreover, the folding enthalpy in series [2] is -13.2 kcal/mol.

As for GCGGCTGGAAACAACCGC ((((.((....)).)))), the Tm in series [1] was found to be 54 °C. Further, in series [2], the folding enthalpy was -45 kcal/mol.

As to GTTGGAGGAAACTCCAGC (.(((((....))))).), the Tm in series [1] is 47.6 °C. In addition, in series [2], the folding enthalpy is -21.1 kcal/mol.

Consider GAGTTTGGAAACAAACCC (.(((((....))))).), for which the Tm in series [1] stood at 37.3 °C. For the same sequence, the folding enthalpy in series [2] is -18.5 kcal/mol.

With GCGGTCGGCCGC ((((....)))), in series [1], the Tm was determined as 60.1 °C. Also, the folding enthalpy in series [2] is -24.2 kcal/mol.

As for GGGAGGCGAAAGCCCCC (((.(((....)))))), in series [1], the Tm was determined as 66.3 °C. Besides, the folding enthalpy in series [2] was -19.2 kcal/mol.

Take GTACGGGGAAACTCGTGC (.(((.(....).))).): the Tm in series [1] was found to be 39.6 °C. Besides, the folding enthalpy in series [2] is -27.5 kcal/mol.

Consider GCTATCCGAAAGGAGAGC (((.(((....))).))), for which the Tm in series [1] is 58.6 °C. Besides, the folding enthalpy in series [2] was -38.9 kcal/mol.

On to GTGTCAGGAAACTGATAC ((.((((....)))).)), for which the Tm in series [1] came to 45.8 °C. In addition, the folding enthalpy in series [2] was -29.4 kcal/mol.
